Compound activity (PubChem)
Jurkat NFkB inh: lowers PMA/ionomycin-induced NF-kB signal in Jurkat cells. AID 435003. PMA/ionomycin-induced NF-kB luciferase reporter, luminescence. inhibition, % at 4 µM. hit rate 0.53% among 330,000; in the data active means inhibition above about 50%
UPR XBP1 act: adaptive UPR (XBP1) activation; CHO-XBP1 luciferase reporter, IRE1-XBP1 UPR activation, luminescence; percent of tunicamycin response, DMSO as zero; activation, % at 20 µM; hit rate 0.33% among 330,000; AID 463104;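 active means versus positive control, 20 µM dose yields 30% or more activation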;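 further: 100% = tunicamycin at 10 µg/mL and 0% = DMSO only wells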
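Material: CHO cell line with stable XBP1 luciferase reporter; buffer or medium: F12 medium containing 10% fetal bovine serum; compound: single point, 20 µM final compound, 1% DMSO; incubation: 6 h treatment, 37 °C; measured by: glow luminescence from Steady-Glo reagent; evaluation: activation, % of tunicamycin; control set: tunicamycin high, DMSO low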
CHOP inh: CHOP inhibition in unfolded protein response. CHO-K1 CHOP-promoter luciferase, tunicamycin-induced, 15-18 h. hit rate 3.8% among 220,000. AID 2732. inhibition, % at 10 µM;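 active means compounds that reduced the stress-induced luciferase reporter signal by more than about 70% of percent inhibition, limit read from the data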;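 further: 0% = tunicamycin plus vehicle and 100% = wells without tunicamycin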
UPR CHOP act: activators of apoptotic arm of unfolded protein response (CHOP); CHO-CHOP luciferase reporter, UPR activation, luminescence; percent of tunicamycin response over DMSO baseline; AID 449763; activation, % at 10 µM; hit rate 0.34% among 330,000;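 active means at 10 µM dose, activation of 40% or more, normalized to positive control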;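 further: 100% = tunicamycin at 10 µg/mL and 0% = DMSO alone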
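System: CHO-CHOP luciferase reporter cell line; amount: 500 cells/well; buffer or medium: F12 medium containing 10% fetal bovine serum; incubation: 6 h compound exposure at 37 °C after overnight seeding; measured by: luciferase luminescence after 10 min with Steady-Glo reagent; evaluation: % reporter activation, DMSO baseline versus tunicamycin full activation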
Gli-Sufu block: antagonists of Gli-Sufu signaling | Sufu-KO-LIGHT fibroblasts, Gli luciferase reporter luminescence | inhibition, % at 5 µM | hit rate 0.74% among 340,000;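 active means inhibition above about 55%, limit read from the data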;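 further: 0% = DMSO-treated cells and 100% = wells with medium but no cells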
697 NFkB inh: inhibitors of the PMA/ionomycin-induced NF-kB reporter in 697 B cells | 697 B-cell NF-kB luciferase reporter, 16 h | inhibition, % at 4 µM | hit rate 0.33% among 330,000; in the data active means inhibition above about 35%
CHOP UPR conf: confirmation of apoptotic unfolded protein response (CHOP) activators. shares compounds with UPR CHOP act. CHO-CHOP cells, CHOP-luciferase reporter luminescence; percent of tunicamycin response, DMSO as zero. activation, % at 10 µM. hit rate 64% among 1,000; in the data active means activation above about 33%;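 further: 0% = DMSO wells and 100% = tunicamycin 10 µg/mL wells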
Numbers without * were called inactive; . = not tested or not shown. Rows were chosen to be rich in hits. Some 3.9% of all compounds tested hit in one or more screens of this group.

SMILES | Jurkat NFkB inh | UPR XBP1 act | CHOP inh | UPR CHOP act | Gli-Sufu block | 697 NFkB inh | CHOP UPR conf
CCOC(=O)C1=CN(Cc2ccco2)S(=O)(=O)N(C)C1c1cccc(OC)c1 (stereo not drawn) | . | 1.2 | . | 3.7 | 2.6 | 2.5 | .
COc1ccc(O)c(/C=N/Nc2nc(Nc3ccccc3)nc(-n3nc(C)cc3C)n2)c1 | 19.8 | -0.3 | 11.2 | 101.7* | 16.2 | 28.2 | 111.6*
O=C(CCC(=O)Nc1ccc(Cl)cc1Cl)N/N=C/c1ccc([N+](=O)[O-])o1 | 12.9 | 7.8 | -39.9 | 192.9* | 8.9 | 4.1 | 106.5*
C[C@@H](NC(=O)c1coc(=O)c(Br)c1)c1ccccc1 | -7.0 | -9.4 | 35.9 | 115.1* | -5.0 | -5.4 | 96.8*
COc1ccc2c(c1)c(/C=N/Nc1nc3ccccc3[nH]1)c(C)n2C | 14.6 | 6.5 | -54.1 | 286.5* | 11.5 | -10.0 | 3.2
COc1ccc(/C=N/Nc2cc(C)nc(-n3nc(C)cc3C)n2)cc1 | -3.5 | 8.3 | 61.1 | 52.2* | 11.6 | 4.9 | 32.7*
CCOC(=O)C(=Cc1ccc(OCc2ccc([N+](=O)[O-])cc2)c(OC)c1)C(=O)OCC | -79.9 | 5.3 | 65.6 | 219.4* | -27.4 | 26.4 | 247.0*
Cc1ccc(NS(=O)(=O)c2c(C)[nH]c(C)c2C(=O)N2CCCCC2)c(Cl)c1 | -4.7 | 3.2 | . | 0.2 | -0.8 | 7.8 | .
CCn1c(SCC(=O)N2CCCCCC2)nc2c([nH]c3ccccc32)c1=O | -5.6 | -1.1 | . | -1.2 | 9.9 | -13.1 | .
COc1cc(S(=O)(=O)N2CCC(c3nc4ccccc4s3)CC2)ccc1S(=O)(=O)N1CC(C)CC(C)C1 (stereo not drawn) | -6.4 | 6.9 | -17.0 | 209.2* | -0.5 | -17.0 | -1.6
O=C1/C(=C\c2ccc(O)cc2)SC(=S)N1Cc1ccccc1 | 7.9 | -2.7 | . | 1.4 | -11.2 | 3.4 | .
CC(C)(C)c1ccc(-n2ncc3c2CCCC3NC(=O)c2cnccn2)cc1 (stereo not drawn) | -2.6 | -1.0 | . | 3.0 | -8.4 | -71.9 | .
Cc1nn(CC2CC2)c(=O)n1-c1ccccc1 | 12.3 | 1.1 | 8.0 | 47.7* | 5.2 | 22.3 | -1.1
O=C(CS(=O)c1ccc(Br)cc1)N1CCOCC1 (stereo not drawn) | -3.8 | -2.5 | . | 0.1 | 2.2 | 5.3 | .
CCSC1(SCC)N=C(N)C2(C#N)C(c3ccc(OC)c(OC)c3OC)C12C#N (stereo not drawn) | 16.6 | 19.9 | -12.6 | 214.2* | 8.8 | 13.5 | 307.2*
CCNc1ccccc1CP(=O)(c1ccccc1)c1ccccc1O (stereo not drawn) | 3.3 | -1.1 | . | 186.5* | 2.4 | 0.3 | 36.8*
CC(C)C[C@@H](CNCC(=O)[C@H](Cc1c[nH]c2ccccc12)NC(=O)c1[nH]cnc1C(=O)N[C@@H](C)CN)NC(=O)c1nc[nH]c1C(=O)N[C@@H](C)C(=O)O | . | . | . | . | 11.7 | . | .
CCc1nn(C(CC)C(=O)NCC(C)c2ccccc2)c(=O)c2cc3occc3n12 (stereo not drawn) | 4.2 | -1.0 | . | 1.5 | -10.8 | 2.9 | .
O=C(Nc1nc(-c2ccccn2)cs1)c1cc(Cl)ccc1[N+](=O)[O-] | 35.2 | -1.1 | 18.8 | 65.7* | 65.1* | 4.9 | 166.7*
COc1ccc(C2Nc3ccc4ccccc4c3-c3c2c(=O)oc2ccccc32)cc1 (stereo not drawn) | 1.5 | 133.6* | 66.1 | 49.2* | . | -7.0 | 46.8*
COc1ccccc1Cn1c(=S)[nH]c2cc(C(=O)N3CCN(c4ccccc4OC)CC3)ccc2c1=O | 21.8 | -4.9 | . | 83.6* | 3.4 | -42.9 | 0.9
CC(=O)Nc1ccc(S(=O)(=O)NCCN2CCNC2=O)cc1Cl | -28.9 | -4.2 | . | 0.1 | 6.3 | -18.5 | .
COc1ccc(C(NC(C)=O)c2cc(Cl)c3cccnc3c2O)cc1 (stereo not drawn) | 10.7 | 4.6 | . | -0.6 | 13.7 | -25.8 | .
O=[N+]([O-])c1ccc(Sc2cccc3cccnc23)c([N+](=O)[O-])c1 | 38.9 | -2.0 | 15.3 | 256.0* | 45.8 | 0.7 | 158.2*
O=C(C#Cc1cccc([N+](=O)[O-])c1)c1ccccc1 | 9.8 | -4.8 | 107.8* | 133.8* | . | -49.4 | 187.7*
SMILES | Jurkat NFkB inh | UPR XBP1 act | CHOP inh | UPR CHOP act | Gli-Sufu block | 697 NFkB inh | CHOP UPR conf
CNC(=O)/C(C#N)=C/c1c(N2CCCCCC2)nc2c(C)cccn2c1=O | -0.5 | 1.3 | . | 2.4 | 9.2 | 10.3 | .
COc1ccc2nc(-c3ccccn3)[nH]c2c1 | -114.5 | -6.0 | . | 2.8 | -62.1 | -116.0 | .
CC1=NOC(=O)/C1=C\c1ccc(-c2ccc(Cl)cc2Cl)o1 | 10.4 | 2.3 | 112.1* | 105.7* | 20.8 | 14.2 | 110.2*
CCOC(=O)C1(CCOc2ccccc2)CCN(Cc2nccn2CC)CC1 | -18.3 | -2.1 | 56.4 | -3.3 | -9.0 | -10.1 | .
CCCCn1c(/C=N/Nc2nc3ccccc3[nH]2)nc2ccccc21 | -41.2 | 27.6 | -39.2 | 113.2* | 2.9 | -59.0 | 293.7*
COC(=O)c1ccc(NC(=O)c2nc(S(=O)(=O)Cc3cccc(C)c3)ncc2Cl)cc1 | 6.5 | -10.9 | . | 94.9* | 2.0 | -75.9 | 26.9
COc1ccc(-c2sc3cc4c(cc3c2C#Cc2ccc(N)cc2)OCO4)cc1 | -42.6 | 8.0 | . | 4.7 | -8.9 | -44.1 | .
CC(C)C1/C(=N/O)CC(c2ccccc2)NC1c1ccccc1 (stereo not drawn) | 12.0 | 1.3 | 36.2 | -0.7 | 2.5 | 8.6 | .
O=C(Cn1cc(/C=C\[N+](=O)[O-])c2ccccc21)Nc1ccccc1 | -8.4 | 10.9 | -30.6 | 60.6* | 4.9 | -3.2 | 115.5*
COc1cc(NC(=O)CN2CCN(CC(=O)Nc3ccccc3OC)CC2)cc(OC)c1 | -10.4 | -1.5 | . | 1.1 | 20.1 | 11.6 | .
COc1cc(CNC(=O)c2cc(C(=O)NCc3cc(OC)cc(OC)c3)n(C)n2)cc(OC)c1 | 8.0 | -7.0 | . | -1.8 | -8.3 | 16.6 | .
CCN(CC)CCn1c(NCc2ccc(C)o2)nc2ccccc21 | 2.2 | 0.1 | -0.9 | 0.1 | 5.8 | 1.2 | .
NC(=O)c1cccc(NC(=O)CCCCC(=O)Nc2cccc(C(N)=O)c2)c1 | -10.9 | -0.1 | . | 41.0* | 3.5 | 12.7 | 1.4
Cc1cc(N/N=C/c2cccc(Cl)c2)nc(-n2nc(C)cc2C)n1 | 2.5 | 5.9 | -28.8 | 50.5* | -3.7 | 10.1 | 6.7
O=C(CSCc1ccc(Cl)cc1)N/N=C/c1ccc(OCC(=O)Nc2ccccc2)cc1 | -22.4 | -7.4 | -1.1 | -3.1 | 14.5 | 8.5 | .
CCN1/C(=C/c2cc[n+](C)cc2)C=Cc2cc(C)ccc21 | . | . | 62.3 | . | . | . | .
CCc1nnc(NC(=O)c2ccncc2)s1 | 3.8 | -1.0 | 10.4 | 3.2 | -1.1 | -2.6 | .
O=C1NN(c2cccc(Br)c2)C(=O)/C1=C/c1cccs1 | -4.7 | 17.3 | -23.0 | 42.7* | -0.8 | 16.3 | 60.4*
